≈ marks a conversion by molar mass, not a printed value.
Tests used:
Assay type in all cases: functional
[1] = system: Staphylococcus aureus; assay: Antimicrobial activity against methicillin-resistant Staphylococcus aureus B3 after 24 hrs
Procedure, shortened: (§1)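 MIC by dilution in nutrient broth. Anaerobic organisms were incubated in an anaerobic cabinet. Controls were the same organisms incubated without test compound.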

[2] = system: Staphylococcus aureus; assay: Antimicrobial activity against Staphylococcus aureus T1 after 24 hrs; procedure, shortened: as §1
[3] = system: Acinetobacter sp.; assay: Antimicrobial activity against Acinetobacter sp.1
[4] = system: Clostridioides difficile; assay: Antimicrobial activity against Clostridium difficile Z172 after 48 hrs
Procedure, shortened: (§2)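 Anaerobes incubated in an anaerobic cabinet for broth MIC determination. Drug-free incubations of the same organisms served as controls. Value is the minimum inhibitory concentration.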

[5] = system: Staphylococcus aureus; assay: Antimicrobial activity against methicillin-sensitive Staphylococcus aureus A2 after 24 hrs; procedure, shortened: as §1
[6] = system: Staphylococcus aureus; assay: Antimicrobial activity against Staphylococcus aureus ATCC 6538 after 24 hrs; conditions: ATCC 6538, 24 h; procedure, shortened: as §1
[7] = system: Staphylococcus aureus; assay: Antimicrobial activity against epidemic methicillin-resistant Staphylococcus aureus 15 after 24 hrs; procedure, shortened: as §1
[8] = system: Cutibacterium acnes; assay: Antimicrobial activity against Propionibacterium acnes D1 after 48 hrs; procedure, shortened: as §1
[9] = system: Clostridioides difficile; assay: Antimicrobial activity against Clostridium difficile Z66 after 48 hrs; procedure, shortened: as §2
[10] = system: Staphylococcus aureus; assay: Antimicrobial activity against methicillin-resistant Staphylococcus aureus D1 after 24 hrs; procedure, shortened: as §1
[11] = system: Staphylococcus epidermidis; assay: Antimicrobial activity against Staphylococcus epidermidis RP62A after 24 hrs; procedure, shortened: as §1
[12] = system: Staphylococcus aureus; assay: Antimicrobial activity against Staphylococcus aureus H1 after 24 hrs; procedure, shortened: as §1
[13] = system: Acinetobacter sp.; assay: Antimicrobial activity against Acinetobacter sp.2
[14] = system: Clostridioides difficile; assay: Antimicrobial activity against Clostridium difficile Z161 after 48 hrs; procedure, shortened: as §2
[15] = system: Cutibacterium acnes; assay: Antimicrobial activity against Propionibacterium acnes C5 after 48 hrs; procedure, shortened: as §1
[16] = system: Cutibacterium acnes; assay: Antimicrobial activity against Propionibacterium acnes C1 after 24 hrs; procedure, shortened: as §1
[17] = system: Clostridioides difficile; assay: Antimicrobial activity against Clostridium difficile Z16 after 48 hrs; procedure, shortened: as §2
[18] = system: Clostridioides difficile; assay: Antimicrobial activity against Clostridium difficile Z1591 after 48 hrs; procedure, shortened: as §2
[19] = system: Staphylococcus aureus; assay: Antimicrobial activity against methicillin-resistant Staphylococcus aureus A3 after 24 hrs; procedure, shortened: as §1
[20] = system: Clostridioides difficile; assay: Antimicrobial activity against Clostridium difficile Z160 after 48 hrs; procedure, shortened: as §2
[21] = system: Clostridioides difficile; assay: Antimicrobial activity against Clostridium difficile Z177 after 48 hrs; procedure, shortened: as §2
[22] = system: Clostridioides difficile; assay: Antimicrobial activity against Clostridium difficile Z1579 after 48 hrs; procedure, shortened: as §2
[23] = system: Staphylococcus epidermidis; assay: Antimicrobial activity against Staphylococcus epidermidis 9 after 24 hrs; procedure, shortened: as §1
[24] = system: Candida albicans; assay: Antimicrobial activity against Candida albicans 1012155
[25] = system: Clostridioides difficile; assay: Antimicrobial activity against Clostridium difficile Z169 after 48 hrs; procedure, shortened: as §2
[26] = system: Clostridioides difficile; assay: Antimicrobial activity against Clostridium difficile Z176 after 48 hrs; procedure, shortened: as §2
[27] = system: Clostridioides difficile; assay: Antimicrobial activity against Clostridium difficile Z229 after 48 hrs; procedure, shortened: as §2
[28] = system: Staphylococcus aureus; assay: Antimicrobial activity against methicillin-resistant Staphylococcus aureus C1 after 24 hrs; procedure, shortened: as §1
[29] = system: Clostridioides difficile; assay: Antimicrobial activity against Clostridium difficile Z171 after 48 hrs; procedure, shortened: as §2
[30] = system: Staphylococcus aureus; assay: Antimicrobial activity against Staphylococcus aureus K1 after 24 hrs; procedure, shortened: as §1
[31] = system: Staphylococcus aureus; assay: Antimicrobial activity against methicillin-resistant Staphylococcus aureus B1 after 24 hrs; procedure, shortened: as §1
[32] = system: Clostridioides difficile; assay: Antimicrobial activity against Clostridium difficile Z251 after 48 hrs; procedure, shortened: as §2
[33] = system: Clostridioides difficile; assay: Antimicrobial activity against Clostridium difficile Z387 after 48 hrs; procedure, shortened: as §2
[34] = system: Staphylococcus epidermidis; assay: Antimicrobial activity against Staphylococcus epidermidis 4 after 24 hrs; procedure, shortened: as §1
[35] = system: Clostridioides difficile; assay: Antimicrobial activity against Clostridium difficile Z166 after 48 hrs; procedure, shortened: as §2
[36] = system: Staphylococcus aureus; assay: Antimicrobial activity against methicillin-sensitive Staphylococcus aureus A3 after 24 hrs; procedure, shortened: as §1
[37] = system: Staphylococcus epidermidis; assay: Antimicrobial activity against Staphylococcus epidermidis 10 after 24 hrs; procedure, shortened: as §1
[38] = system: Clostridioides difficile; assay: Antimicrobial activity against Clostridium difficile Z163 after 48 hrs; procedure, shortened: as §2
[39] = system: Staphylococcus epidermidis; assay: Antimicrobial activity against Staphylococcus epidermidis 3 after 24 hrs; procedure, shortened: as §1

## CCNC(=S)N/N=C/C=C/c1ccc([N+](=O)[O-])o1
[1]
  MIC: 4 µg/mL (≈ 14.9 µM)
[2]
  MIC: 4 µg/mL (≈ 14.9 µM)
[3]
  MIC: 128 µg/mL (≈ 477 µM)
[4]
  MIC: 4 µg/mL (≈ 14.9 µM)
[5]
  MIC: 4 µg/mL (≈ 14.9 µM)
[6]
  MIC: 4 µg/mL (≈ 14.9 µM)
[7]
  MIC: 4 µg/mL (≈ 14.9 µM)
[8]
  MIC: 4 µg/mL (≈ 14.9 µM)
[9]
  MIC: 4 µg/mL (≈ 14.9 µM)
[10]
  MIC: 4 µg/mL (≈ 14.9 µM)
[11]
  MIC: 4 µg/mL (≈ 14.9 µM)
[12]
  MIC: 64 µg/mL (≈ 239 µM)
[13]
  MIC: 128 µg/mL (≈ 477 µM)
[14]
  MIC: 0.5 µg/mL (≈ 1.86 µM)
[15]
  MIC: 32 µg/mL (≈ 119 µM)
[16]
  MIC: 8 µg/mL (≈ 29.8 µM)
[17]
  MIC: 8 µg/mL (≈ 29.8 µM)
[18]
  MIC: 1 µg/mL (≈ 3.73 µM)
[19]
  MIC: 4 µg/mL (≈ 14.9 µM)
[20]
  MIC: 8 µg/mL (≈ 29.8 µM)
[21]
  MIC: 2 µg/mL (≈ 7.45 µM)
[22]
  MIC: 2 µg/mL (≈ 7.45 µM)
[23]
  MIC: 1 µg/mL (≈ 3.73 µM)
[24]
  MIC: 128 µg/mL (≈ 477 µM)
[25]
  MIC: 2 µg/mL (≈ 7.45 µM)
[26]
  MIC: 2 µg/mL (≈ 7.45 µM)
[27]
  MIC: 4 µg/mL (≈ 14.9 µM)
[28]
  MIC: 2 µg/mL (≈ 7.45 µM)
[29]
  MIC: 2 µg/mL (≈ 7.45 µM)
[30]
  MIC: 4 µg/mL (≈ 14.9 µM)
[31]
  MIC: 4 µg/mL (≈ 14.9 µM)
[32]
  MIC: 1 µg/mL (≈ 3.73 µM)
[33]
  MIC: 16 µg/mL (≈ 59.6 µM)
[34]
  MIC: 4 µg/mL (≈ 14.9 µM)
[35]
  MIC: 2 µg/mL (≈ 7.45 µM)
[36]
  MIC: 4 µg/mL (≈ 14.9 µM)
[37]
  MIC: 4 µg/mL (≈ 14.9 µM)
[38]
  MIC: 2 µg/mL (≈ 7.45 µM)
[39]
  MIC: 2 µg/mL (≈ 7.45 µM)
